Results from ChEMBL document CHEMBL1156864, “Boron-containing phenoxyacetanilide derivatives as hypoxia-inducible factor (HIF)-1alpha inhibitors” (Bioorg Med Chem Lett, 2010).

Assays:
[1] = target: Hypoxia-inducible factor 1-alpha (Homo sapiens, UniProt Q16665); test: Inhibition of hypoxia-induced HIF1alpha activation in human HeLa cells after 12 hrs by HRE-luciferase reporter gene assay; type: cell-based
Summary of the method: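 HeLa cells stably carrying HRE(×5)-luciferase reporter, incubated 12 h with or without drug under hypoxic conditions. Supernatant removed, then luciferase assay. IC50 is concentration halving relative light units, read from semi-logarithmic dose–response plots; mean ± SD of triplicates.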

HeLa = test: Growth inhibition of human HeLa cells after 48 hrs by MTT assay; type: functional
Summary of the method: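 HeLa cells exposed 48 h under normoxia to 100 nM–100 μM compound; viable cells measured by MTT. GI50 read from semi-logarithmic dose–response plots; mean ± SD of triplicate samples.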

Hypoxia-inducible factor 1-alpha, sequence (Q16665 whole entry): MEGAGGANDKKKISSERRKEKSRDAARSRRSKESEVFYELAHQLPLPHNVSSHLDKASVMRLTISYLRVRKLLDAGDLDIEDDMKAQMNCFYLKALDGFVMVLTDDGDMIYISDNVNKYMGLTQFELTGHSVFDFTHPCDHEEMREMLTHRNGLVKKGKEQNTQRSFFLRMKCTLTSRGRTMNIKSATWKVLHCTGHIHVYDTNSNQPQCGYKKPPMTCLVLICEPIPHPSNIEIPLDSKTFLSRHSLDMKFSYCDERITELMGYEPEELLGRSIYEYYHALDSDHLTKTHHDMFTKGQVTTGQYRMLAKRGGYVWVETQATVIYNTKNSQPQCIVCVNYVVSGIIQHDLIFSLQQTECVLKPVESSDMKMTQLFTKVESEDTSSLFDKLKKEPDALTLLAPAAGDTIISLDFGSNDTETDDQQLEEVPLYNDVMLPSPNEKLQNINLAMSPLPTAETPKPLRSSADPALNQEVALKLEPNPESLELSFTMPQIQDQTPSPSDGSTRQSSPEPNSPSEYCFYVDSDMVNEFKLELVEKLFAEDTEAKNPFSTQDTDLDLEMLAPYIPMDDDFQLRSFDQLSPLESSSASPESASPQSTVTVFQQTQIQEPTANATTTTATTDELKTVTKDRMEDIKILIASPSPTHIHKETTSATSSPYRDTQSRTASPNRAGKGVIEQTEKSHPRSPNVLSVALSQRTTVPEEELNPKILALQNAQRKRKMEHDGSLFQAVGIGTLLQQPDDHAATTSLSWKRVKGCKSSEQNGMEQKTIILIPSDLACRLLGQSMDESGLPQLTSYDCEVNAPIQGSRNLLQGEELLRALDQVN

IC50 [1] | GI50 (HeLa) | SMILES
35.3 µM | 12.1 µM | CC(C)(C)c1ccc(OCC(=O)Nc2cc(B3OC(C)(C)C(C)(C)O3)ccc2O)cc1
> 100 µM | 5.8 µM | CC1(C)OB(c2ccc(O)c(NC(=O)COc3ccc(-c4ccccc4)cc3)c2)OC1(C)C
91.8 µM | 8.6 µM | CCc1ccc(OCC(=O)Nc2cc(B3OC(C)(C)C(C)(C)O3)ccc2O)cc1
90.6 µM | 17.7 µM | Cc1ccc(OCC(=O)Nc2cc(B3OC(C)(C)C(C)(C)O3)ccc2O)cc1

More lines, now with the values behind:

SMILES | IC50 [1] | GI50 (HeLa)
O=C(COc1ccc(C23CC4CC(CC(C4)C2)C3)cc1)Nc1cc(C(=O)O)ccc1O | 3.1 µM | 51.6 µM
O=C(COc1ccc(-c2ccccc2)cc1)Nc1cc(B(O)O)ccc1O | > 100 µM | 85.9 µM
CCc1ccc(OCC(=O)Nc2cc(B(O)O)ccc2O)cc1 | > 100 µM | 14.9 µM
Cc1ccc(OCC(=O)Nc2cc(B(O)O)ccc2O)cc1 | > 100 µM | 25.7 µM
O=C(COc1ccc(C2CCCCC2)cc1)Nc1cc(B(O)O)ccc1O | 84.8 µM | 29.2 µM
CC1(C)OB(c2ccc(O)c(NC(=O)COc3ccc(C4CCCCC4)cc3)c2)OC1(C)C | 70.4 µM | 13.4 µM
CC(C)(C)c1ccc(OCC(=O)Nc2cc(B(O)O)ccc2O)cc1 | 40.3 µM | 21.3 µM
O=C(COc1ccc(C23CC4CC(CC(C4)C2)C3)cc1)Nc1cc(B(O)O)ccc1O | 4.6 µM | 15.2 µM
CC1(C)OB(c2ccc(O)c(NC(=O)COc3ccc(C45CC6CC(CC(C6)C4)C5)cc3)c2)OC1(C)C | 3.1 µM | 16 µM
